UCH37 inh = blocks the human deubiquitinase UCH37. purified proteasome/UCH37, Ub-AMC cleavage fluorescence. inhibition, % (concentration not given with the values). Q9Y5K5. 330,000 tested, 0.33% active;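 active means mean inhibition over replicate wells above about 20%, limit read from the data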;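 further: 0% = compound-free wells with enzyme and 100% = wells lacking proteasome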
Target sequence (Q9Y5K5 whole entry, looked up): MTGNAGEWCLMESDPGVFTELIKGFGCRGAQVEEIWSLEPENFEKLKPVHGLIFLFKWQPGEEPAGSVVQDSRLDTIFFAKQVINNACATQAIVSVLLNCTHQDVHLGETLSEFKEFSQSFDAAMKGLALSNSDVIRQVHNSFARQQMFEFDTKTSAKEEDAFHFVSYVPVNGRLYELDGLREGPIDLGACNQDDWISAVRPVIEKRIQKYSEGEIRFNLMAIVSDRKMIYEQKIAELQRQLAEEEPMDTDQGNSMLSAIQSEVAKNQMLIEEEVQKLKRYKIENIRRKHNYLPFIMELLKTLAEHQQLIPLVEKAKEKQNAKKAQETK
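Material: human UCH37 enzyme supplied as purified proteasome complex. Measure: % inhibition of Ub-AMC cleavage fluorescence. Medium: pH 7.4 Tris-HCl (50 mM) with ovalbumin, ATP-MgCl2, DTT. Times: 30 min preincubation with enzyme, 25 min cleavage at room temperature. Detection: AMC fluorescence intensity at 355/460 nm.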
Cardiac RTF inh = cardiac RTF calcium desensitization | IANBD-labeled cardiac RTF, Ca2+ fluorescence | inhibition, % at 7.15 µM | 340,000 tested, 0.12% active | P19429+P45379;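 active means inhibition above the mean inhibition of all tested compounds plus 3 SD, cut at about 17% in these data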;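 further: assay run at fixed EC70 calcium of 1.6 mM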
Efflux pump mplx = inhibitors of Candida antifungal efflux pumps expressed in yeast; AID 485275; S. cerevisiae Candida pump triplex, Nile Red efflux; inhibition, % at 10 µM; 330,000 tested, 0.44% active;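 active means plate passing quality check with inhibition over a set limit, or well fluorescence over plate mean plus 4 SD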;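 further: Nile Red retained in pooled yeast measured as flow cytometry median fluorescence; 0% = buffer negative control and 100% = Enniatin B positive control; higher means more Nile Red kept so more efflux inhibition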
Mot1-301 SUMO = blocks SUMOylation pathway, rescuing yeast Mot1-301 growth | S. cerevisiae Mot1-301 growth rescue, ATP luminescence, 38.5C; percent above DMSO median, 100 means doubled | growth rescue, % at 18.8 µM | 320,000 tested, 1% active;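 active means every valid replicate shows activation above 250% relative to neutral control wells; inactive means the rest, any valid replicate at or below 250%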;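 further: OY570 slx delta 5 strain wells were the positive control but not used for scaling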
ARNT TACC3 PPI = ARNT/TACC3 interaction disruption | Q9Y6A5 | AID 623870 | 390,000 tested, 0.66% active | inhibition, % at 9.99 µM | AlphaScreen His-ARNT PAS-B/GST-TACC3 binding, luminescence; TACC3 fragment carries E629A point mutation;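 active means mean inhibition of replicates at least 50% and at least half of replicates each reaching 50%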;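 further: 0% = complete ARNT plus TACC3 wells and 100% = ARNT alone without TACC3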
cardiac RTF act = increases calcium sensitivity of human cardiac regulated thin filaments | activation, % at 7.2 µM | IANBD-labeled TnC RTF fluorescence at EC20 calcium; 0% EC20 calcium, 100% full calcium | 340,000 tested, 0.24% active;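 active means activation above the mean over all tested compounds plus 3 SD, cut at about 30% in these data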;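 further: rise in fluorescence read as greater calcium sensitivity of cardiac thin filaments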
Yeast Mot1 SUMO = yeast SUMO pathway inhibition in dose response | growth activity, percent, % at 42 µM | S. cerevisiae Mot1-301 galactose growth, ATP luminescence, 24 h; -100 = growth of slx-deleted rescue strain | AID 493004 | shares compounds with Mot1-301 SUMO | 2,300 tested, under 10 active;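 active means Signal drops as the depositor expects, and the fitted half-maximal dose is no more than ten times the top valid tested dose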;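 further: more negative values mean stronger growth rescue toward the control strain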
An asterisk follows results filed as active; i = inactive; nt = no result given; + = active, no number. The list is not random: actives were taken first. Their share in the collection is about 2.1%.

SMILES	UCH37 inh	Cardiac RTF inh	Efflux pump mplx	Mot1-301 SUMO	ARNT TACC3 PPI	cardiac RTF act	Yeast Mot1 SUMO
CN(c1ccccc1)c1ccc(C=NN2CCOCC2)cc1	6.8	nt	nt	nt	nt	nt	nt
O=C1N/C(=C/c2cccs2)C(=O)N1Cc1ccccc1F	4.9	-29.7	-0.2	18.7	0.2	-6.6	nt
O=C(c1cn(-c2ccccc2)nc1-c1cccs1)N1CCOCC1	1.7	0.6	0.0	+	1.9	-3.4	0.2
CCN(CC)c1ccc(C=NOC(C)C(=O)Nc2ccc(C)cc2)cc1 (centres undefined)	-9.9	nt	nt	nt	nt	nt	nt
Cc1[nH]oc(=O)c1N=Nc1c(Cl)cccc1Cl	16.8	-0.9	0.1	358.3*	-0.4	3.7	-0.4
Cc1ccnc(NC(=O)c2ccc(Br)s2)c1	2.6	-9.7	-0.2	618.3*	-25.4	21.2	-2.1
CCN(CC)c1ccc(C=NNC(=O)CNC(=O)c2cccnc2)cc1	-96.4	nt	nt	nt	nt	nt	nt
CCOC(=O)C1CCN(CC(C)(C)NS(=O)(=O)c2ccc(C)cc2)CC1	3.4	-0.8	0.0	46.2	nt	-1.7	nt
CCS(=O)(=O)c1nc(S(=O)(=O)c2ccc(Cl)cc2)c(N2CCc3ccccc3C2)s1	4.7	0.2	0.3	444.2*	-1.7	-3.3	0.4
COC(=O)c1ccc(/C=N/NC(=O)C(=O)NCC2CCCO2)cc1 (centres undefined)	nt	-5.9	0.1	730.6*	-5.1	1.0	0.8
O=C(c1cc(F)ccc1F)C1CCCN(C(=O)c2ccc3nccnc3c2)C1 (centres undefined)	4.0	-20.9	0.0	670.3*	4.5	-5.4	-0.8
O=Cc1ccccc1OCCN1CCCC1=O	-3.9	-3.2	0.5	734.1*	4.6	-0.2	0.7
COCCn1c(N)c(N(Cc2ccccc2)C(=O)CN2C(=O)NC(C)(c3ccccc3)C2=O)c(=O)[nH]c1=O (centres undefined)	0.6	-8.2	0.0	530.9*	-3.4	-3.3	-0.2
Cc1noc(C)c1NC(=O)N(C)C[C@H]1Oc2c(NC(=O)c3ccc(-c4nccs4)cc3)cccc2C(=O)N([C@@H](C)CO)C[C@@H]1C	nt	nt	nt	nt	2.5	nt	nt
COc1cc(C=NNC(=O)c2cccnc2)ccc1OC(=O)c1cccc(Br)c1	-7.8	nt	nt	nt	nt	nt	nt
CCCc1nc(NCc2ccccc2)c(C#N)c2c1CCCC2	-58.2	4.9	0.0	789.2*	nt	-4.5	0.2
ON=Cc1ccc(OCC(O)COc2ccc(C=NO)cc2)cc1 (centres undefined)	1.3	nt	nt	nt	nt	nt	nt
CCOc1ccc(Cl)cc1CNc1nnnn1CC	3.3	-7.7	0.1	463.6*	-2.4	0.6	0.5
CSc1ccc(CCNC(=O)C2CCCN(S(=O)(=O)N3CCOCC3)C2)cc1 (centres undefined)	5.2	-4.3	0.1	564.3*	-4.0	0.0	0.3
COCCN(C(=O)C1CC1)c1nnc(-c2ccc(C)cc2)s1	0.2	0.5	0.3	730.6*	-1.5	-6.9	0.5
Cc1nc(CC(=O)N/N=C/c2ccc(OCC(=O)O)cc2)cs1	nt	-1.6	0.2	571.3*	-34.3	2.0	-0.4
O=[N+]([O-])c1cc(/C=N/O)ccc1Oc1cccc(Cl)c1	nt	-2.1	0.3	-1.1	nt	-1.0	nt
Cc1ccc(-n2c(C)cc(C=NNC(=O)Cn3c4ccccc4c(=O)c4ccccc43)c2C)cc1	-19.2	nt	nt	nt	nt	nt	nt
Cc1ccsc1C=NNC(=O)CO	2.5	nt	nt	nt	nt	nt	nt
COc1ccc(C(=O)CSc2nnc3ccc(-c4ccccn4)nn23)cc1	-71.7	0.6	0.1	745.1*	1.4	-1.3	1.0
SMILES	UCH37 inh	Cardiac RTF inh	Efflux pump mplx	Mot1-301 SUMO	ARNT TACC3 PPI	cardiac RTF act	Yeast Mot1 SUMO
CCC(=O)Nc1ccc(S(=O)(=O)NCc2ccco2)cc1	-0.8	-8.8	0.2	659.5*	-9.3	4.1	0.7
COc1ccc(OC)c(Cc2nnc(CCC(=O)NCc3ccsc3)o2)c1	2.1	-4.6	0.0	+	-14.0	0.3	0.1
Cc1ccc(C(=O)NC(NC(=O)c2ccc(C)cc2)C(Cl)Cl)cc1	0.7	-5.7	-0.1	377.5*	-9.0	-2.9	0.0
Cc1ccc(CS(=O)(=O)c2nc3c(c(N(C)C)n2)CCCC3)cc1	2.1	0.5	0.1	181.7	-1.0	2.6	nt
CCC(CC)NC(=O)c1oc2ccccc2c1COc1ccccc1	4.1	15.6	0.1	517.5*	nt	9.8	0.4
Cc1[nH]oc(=O)c1N=Nc1ccccc1	10.2	-5.6	-2.7	465.2*	nt	-2.2	0.5
Cc1ccc(C(=O)N/C(=C/c2ccccc2)C(=O)NCC2CCCO2)cc1 (centres undefined)	0.2	-1.7	0.2	399.3*	nt	7.0	-0.2
CCOC(=O)N1CCC(Nc2nc3ccccc3n3nnnc23)CC1	-75.3	-11.9	0.2	889.3*	0.1	3.8	0.3
O=C(Cn1sc2ccccc2c1=O)NC12CC3CC(CC(C3)C1)C2	nt	-1.7	0.6	387.1*	0.8	-0.9	3.8
ON=C(COc1ccccc1O)c1ccccc1	1.1	nt	nt	nt	nt	nt	nt
CN(C)C(=O)CCN1CCOCC1	1.4	-4.5	0.0	559.9*	-9.2	1.7	-0.9
Cc1cc(N(C)NC(=S)Nc2ccccc2)nc(C)n1	0.0	-18.5	0.6	-8.1	-10.3	-3.1	nt
CC(=NNC(=O)c1c(Cl)cnn1C)c1cccc(NC(=O)COc2ccccc2)c1	-93.2	nt	nt	nt	nt	nt	nt
COc1ccc(OCC(=O)NN=c2oc3c(OC)cccc3cc2C(N)=O)cc1	-1.4	nt	nt	nt	nt	nt	nt
CCOc1ccc(N(C(=O)C2CCCO2)C2C=CS(=O)(=O)C2)cc1 (centres undefined)	0.2	-1.0	0.1	814.4*	-17.4	0.8	0.3
CC1SC(=NN=Cc2ccco2)N(Cc2ccccc2)C1=O (centres undefined)	6.5	nt	nt	nt	nt	nt	nt
COc1ccc2[nH]c(=O)c(CN(C(=O)c3ccccn3)c3ccccc3)cc2c1	-45.7	-6.6	-0.1	+	-0.8	-3.3	0.5
Cc1onc(-c2ccccc2)c1C(=O)ON=C(N)c1ccc([N+](=O)[O-])o1	6.9	nt	nt	nt	nt	nt	nt
CC1=C(Nc2ccc(C(=O)O)cc2)C(=O)c2ccccc2C1=O	8.3	-5.2	0.0	3.4	2.7	5.8	nt
C/C(=N\NC(=O)c1ccc(Cl)c(Cl)c1)c1ccccn1	nt	-9.4	-0.1	-11.3	nt	-7.5	nt
O=C(NN=Cc1ccc(Br)s1)c1c[nH]c2ccccc12	6.1	nt	nt	nt	nt	nt	nt
CC1(C)Cc2c(c(N3CCCC3)nc3sc4c(N5CCN(CCO)CC5)ncnc4c23)CO1	-19.3	-4.7	0.1	706.7*	11.8	2.6	0.1
COc1cc(NC(=O)CN2CCN(c3ccccc3F)CC2)cc(OC)c1	0.3	-5.5	0.2	13.7	-2.1	-1.7	nt
CCN(CC)c1ccc(C=c2sc3nnc(-c4ccccc4Cl)n3c2=O)cc1	8.3	nt	nt	nt	nt	nt	nt

Screens (PubChem)
